Experimental data taken from ChEMBL document CHEMBL4765368, “Structure guided design and synthesis of furyl thiazolidinedione derivatives as inhibitors of GLUT 1 and GLUT 4, and evaluation of their anti-leukemic potential” (Eur J Med Chem, 2020).
pIC50: −log10 of the molar value. Active and inactive are the calls of the source. The calls are words filed in the database; no cut-off is given here.

Assays:
K562 = test: Cytotoxicity against human K562 cells assessed as reduction in cell viability measured after 48 hrs by Hoechst 33342/propidium iodide staining based imaging analysis; type: functional
Outline: (§1)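 Cells were seeded at 10,000 per well (HS-27 at 3,000) in 10% FBS RPMI (leukemic lines) or DMEM (MDA-MB-231, HS-27). Compound in DMSO (1% v/v final) at 0.5–100 µM for 48 h. Hoechst 33342 and PI were added 2 h before automated imaging; dead cells were co-stained. Quadruplicates. CC50 was taken by linear interpolation between the two concentrations nearest 50% death.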

[1] = biological target: Histone deacetylase 4 (Homo sapiens) (UniProt P56524); test: (§2) Inhibition of recombinant human N-terminal GST-tagged HDAC4 (627 to end residues) expressed in baculovirus infected Sf9 insect cells assessed as residual activity at 50 uM using Boc-Lys(trifluoroacetyl)-AMC as substrate preincubated for 60 mins followed by substrate addition and measured after 60 mins by fluorescence assay relative to control; settings: time 120.0 min
[2] = biological target: T1, Solute carrier family 2, facilitated glucose transporter member 5 (Homo sapiens) (UniProt P22732); test: Inhibition of transport activity of human GLUT5 expressed in hexose transporter deficient VW4000 yeast cells assessed as reduction in transporter-mediated [14C]-fructose uptake into cells at 100 uM measured after 10 mins by scintillation counting method; type: cell-based
T1 sequence (whole entry): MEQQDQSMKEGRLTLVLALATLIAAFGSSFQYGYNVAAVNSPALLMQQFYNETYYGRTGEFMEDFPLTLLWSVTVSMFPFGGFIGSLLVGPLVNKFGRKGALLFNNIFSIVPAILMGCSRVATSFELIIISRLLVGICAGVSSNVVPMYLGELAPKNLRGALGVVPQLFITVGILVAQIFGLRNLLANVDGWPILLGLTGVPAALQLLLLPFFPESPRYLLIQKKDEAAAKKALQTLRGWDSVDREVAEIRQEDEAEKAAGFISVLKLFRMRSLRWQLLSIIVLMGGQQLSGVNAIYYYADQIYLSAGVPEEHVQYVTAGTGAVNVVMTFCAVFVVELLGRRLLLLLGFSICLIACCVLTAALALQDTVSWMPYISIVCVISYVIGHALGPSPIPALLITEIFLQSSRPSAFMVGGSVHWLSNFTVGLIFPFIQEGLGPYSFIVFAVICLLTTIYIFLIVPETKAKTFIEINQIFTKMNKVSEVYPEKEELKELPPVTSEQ
Outline: (§3)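 The hxt0 yeast strain expressing one human GLUT was grown at 30 °C and resuspended in PBS pH 7.4 at OD600 ~10. Uptake was started with 14C-glucose at 5 mM final (GLUT1, GLUT4) or 14C-fructose at 10 mM final (GLUT5). It was quenched after 10 min with ice-cold 0.1 M KPi/0.1 M LiCl pH 5.5, filtered and counted by scintillation. Compound at 100 μM with 1% DMSO; DMSO control and phloretin 200 μM (GLUT1/4) or MSNBA 100 μM (GLUT5) as references. Triplicates.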

[3] = biological target: T2, Solute carrier family 2, facilitated glucose transporter member 1 (Homo sapiens, UniProt P11166); test: Inhibition of transport activity of human GLUT1 expressed in hexose transporter deficient VW4000fgy1 yeast cells assessed as reduction in transporter-mediated [14C]-hexose uptake into cells measured after 10 mins by scintillation counting method; type: cell-based
T2 sequence (P11166 whole entry): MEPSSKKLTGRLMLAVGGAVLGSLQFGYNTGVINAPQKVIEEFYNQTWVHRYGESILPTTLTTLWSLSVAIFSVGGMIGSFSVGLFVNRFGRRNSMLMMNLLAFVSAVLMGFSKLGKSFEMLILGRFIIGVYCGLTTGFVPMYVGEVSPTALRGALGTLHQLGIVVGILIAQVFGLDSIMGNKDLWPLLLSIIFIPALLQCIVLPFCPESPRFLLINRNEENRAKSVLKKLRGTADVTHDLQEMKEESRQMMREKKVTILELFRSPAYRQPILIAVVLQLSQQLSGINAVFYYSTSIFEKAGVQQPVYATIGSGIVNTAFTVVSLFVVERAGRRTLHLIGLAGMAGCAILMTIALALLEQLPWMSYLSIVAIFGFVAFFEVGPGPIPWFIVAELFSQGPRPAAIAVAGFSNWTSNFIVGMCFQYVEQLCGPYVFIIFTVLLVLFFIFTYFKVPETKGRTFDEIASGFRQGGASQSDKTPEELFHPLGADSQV
Outline: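 GLUT1 (VW4000fgy1) or GLUT4 (VW4000fgy1erg4) hxt0 yeast were grown on maltose and then glucose and resuspended in PBS pH 7.4 at OD600 ~10. Compound was used at 0.1–100 μM, final 1% DMSO. Uptake of 5 mM 14C-glucose over 10 min was stopped with ice-cold quench buffer, filtered and counted by scintillation. IC50 was taken from dose-response curves of three independent measurements.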

[4] = biological target: T3, Solute carrier family 2, facilitated glucose transporter member 1 (Homo sapiens) (UniProt P11166); test: Inhibition of transport activity of human GLUT1 expressed in hexose transporter deficient VW4000fgy1 yeast cells assessed as reduction in transporter-mediated [14C]-hexose uptake into cells at 100 uM measured after 10 mins by scintillation counting method relative to control; type: cell-based; outline: as §3
T3 sequence (whole entry): T2 sequence (P11166 whole entry)

[5] = biological target: T4, Histone deacetylase 8 (Homo sapiens) (UniProt Q9BY41); test: as §2, with “His6/SUMO-tagged HDAC8” for “N-terminal GST-tagged HDAC4 (627 to end residues)”, “Escherichia coli (BL21) DE3 pLysS” for “baculovirus infected Sf9 insect cells”; settings: time 120.0 min
T4 sequence (whole entry): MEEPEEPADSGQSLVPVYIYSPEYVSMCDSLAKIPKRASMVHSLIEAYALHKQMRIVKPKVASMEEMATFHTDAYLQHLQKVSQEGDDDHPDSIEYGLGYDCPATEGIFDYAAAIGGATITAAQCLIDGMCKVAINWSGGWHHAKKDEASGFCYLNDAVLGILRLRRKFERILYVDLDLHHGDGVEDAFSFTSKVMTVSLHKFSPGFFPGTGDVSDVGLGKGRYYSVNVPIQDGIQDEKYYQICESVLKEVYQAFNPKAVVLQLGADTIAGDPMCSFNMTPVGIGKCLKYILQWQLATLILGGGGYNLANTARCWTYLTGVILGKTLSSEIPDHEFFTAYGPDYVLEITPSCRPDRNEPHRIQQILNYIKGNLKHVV
Outline: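 20 μM Boc-Lys(trifluoroacetyl)-AMC was then added for 60 min at 30 °C, the reaction stopped with 1.7 μM SATFMK and developed with 0.4 mg/ml trypsin, and AMC fluorescence read at Ex 350/Em 450 nm. Triplicates; percent relative activity.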

HS27 = test: Cytotoxicity against human HS27 cells assessed as reduction in cell viability measured after 48 hrs by Hoechst 33342/propidium iodide staining based imaging analysis; settings: hs27, 48 h; outline: as §1

Histone deacetylase 4 (Homo sapiens), sequence (P56524 whole entry): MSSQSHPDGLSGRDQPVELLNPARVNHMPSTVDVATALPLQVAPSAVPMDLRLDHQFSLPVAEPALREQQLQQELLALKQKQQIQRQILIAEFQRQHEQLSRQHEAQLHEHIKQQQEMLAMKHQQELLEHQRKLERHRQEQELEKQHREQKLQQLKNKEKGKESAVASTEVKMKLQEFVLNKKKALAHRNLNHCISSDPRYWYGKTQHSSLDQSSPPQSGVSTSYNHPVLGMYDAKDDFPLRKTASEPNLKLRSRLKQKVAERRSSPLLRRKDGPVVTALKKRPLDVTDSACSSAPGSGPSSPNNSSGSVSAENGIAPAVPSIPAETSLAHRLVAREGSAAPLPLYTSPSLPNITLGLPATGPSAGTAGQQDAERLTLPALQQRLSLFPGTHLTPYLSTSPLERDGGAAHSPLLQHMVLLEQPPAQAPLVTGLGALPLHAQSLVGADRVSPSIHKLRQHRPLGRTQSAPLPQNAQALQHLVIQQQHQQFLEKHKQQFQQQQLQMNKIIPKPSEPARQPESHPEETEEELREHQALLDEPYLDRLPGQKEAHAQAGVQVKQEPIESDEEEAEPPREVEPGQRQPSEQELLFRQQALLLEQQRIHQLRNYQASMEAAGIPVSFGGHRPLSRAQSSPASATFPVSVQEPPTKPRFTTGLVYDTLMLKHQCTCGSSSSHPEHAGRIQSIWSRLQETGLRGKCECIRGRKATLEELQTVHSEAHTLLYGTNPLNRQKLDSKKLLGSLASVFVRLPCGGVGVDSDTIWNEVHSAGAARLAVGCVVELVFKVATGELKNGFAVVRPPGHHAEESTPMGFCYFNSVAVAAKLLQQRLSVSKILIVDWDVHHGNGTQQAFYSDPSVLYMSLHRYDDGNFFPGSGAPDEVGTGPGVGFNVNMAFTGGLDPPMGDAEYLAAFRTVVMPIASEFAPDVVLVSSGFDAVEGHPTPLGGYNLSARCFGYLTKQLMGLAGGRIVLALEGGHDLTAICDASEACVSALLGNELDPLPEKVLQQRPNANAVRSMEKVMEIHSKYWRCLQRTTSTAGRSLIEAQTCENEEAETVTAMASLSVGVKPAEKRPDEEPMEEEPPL

Row | Structure (SMILES) | CC50 (K562) | Activity [1] | inhibition [2] | pIC50 [3] | inhibition [4] | Activity [5] | CC50 (HS27)
1 | O=C(CN1C(=O)S/C(=C/c2ccco2)C1=O)Nc1ccc(Cl)c(Cl)c1 | 43.3 µM | > 50% | inactive | 4.83 | > 50% | > 50% | > 100 µM
2 | O=C(CN1C(=O)S/C(=C/c2ccco2)C1=O)Nc1nc2ccccc2s1 | 91.9 µM | > 50% | inactive | 4.94 | 100% | > 50% | 44 µM
